Measurements published in ChEMBL document CHEMBL1649562, “Emergence of high levels of extended-spectrum-beta-lactamase-producing gram-negative bacilli in the Asia-Pacific region: data from the Study for Monitoring Antimicrobial Resistance Trends (SMART) program, 2007” (2009).
The source made the active and inactive calls.

Key:
Klebsiella aerogenes [1] = experiment: Antimicrobial activity against Enterobacter aerogenes assessed as percent susceptible isolates by CLSI method; format: functional
Citrobacter freundii [2] = experiment: Antimicrobial activity against Citrobacter freundii assessed as percent susceptible isolates by CLSI method; format: functional
Enterobacter cloacae [3] = experiment: Antimicrobial activity against Enterobacter cloacae assessed as percent susceptible isolates by CLSI method; format: functional
Klebsiella pneumoniae [4] = experiment: Antimicrobial activity against extended spectrum beta-lactamase-expressing Klebsiella pneumoniae assessed as percent susceptible isolates by CLSI method; format: functional
Escherichia coli [5] = experiment: Antimicrobial activity against extended spectrum beta-lactamase-expressing Escherichia coli assessed as percent susceptible isolates by CLSI method; format: functional
Escherichia coli [6] = experiment: Antimicrobial activity against extended spectrum beta-lactamase-deficient Escherichia coli assessed as percent susceptible isolates by CLSI method; format: functional
Klebsiella oxytoca [7] = experiment: Antimicrobial activity against extended spectrum beta-lactamase-expressing Klebsiella oxytoca assessed as percent susceptible isolates by CLSI method; format: functional
Klebsiella oxytoca [8] = experiment: Antimicrobial activity against extended spectrum beta-lactamase-deficient Klebsiella oxytoca assessed as percent susceptible isolates by CLSI method; format: functional
Klebsiella pneumoniae [9] = experiment: Antimicrobial activity against extended spectrum beta-lactamase-deficient Klebsiella pneumoniae assessed as percent susceptible isolates by CLSI method; format: functional
Proteus mirabilis [10] = experiment: Antimicrobial activity against Proteus mirabilis assessed as percent susceptible isolates by CLSI method; format: functional
Pseudomonas aeruginosa [11] = experiment: Antimicrobial activity against Pseudomonas aeruginosa assessed as percent susceptible isolates by CLSI method; format: functional
Klebsiella aerogenes [12] = experiment: Antimicrobial activity against Enterobacter aerogenes assessed as percent susceptible isolates by CLSI method in presence of beta-lactamase inhibitor Sulbactam; format: functional
Summary of the method: (§1)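 Site laboratories identified isolates by their local methods. MICs were read from dehydrated broth microdilution panels, the same panel at all sites, following CLSI procedure. Susceptibility was categorized by CLSI interpretive criteria. QC ran daily at each site with E. coli ATCC 25922, K. pneumoniae ATCC 700603 and P. aeruginosa ATCC 27853.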

Citrobacter freundii [13] = experiment: Antimicrobial activity against Citrobacter freundii assessed as percent susceptible isolates by CLSI method in presence of beta-lactamase inhibitor Sulbactam; format: functional; summary of the method: as §1
Enterobacter cloacae [14] = experiment: Antimicrobial activity against Enterobacter cloacae assessed as percent susceptible isolates by CLSI method in presence of beta-lactamase inhibitor Sulbactam; format: functional; summary of the method: as §1
Escherichia coli [15] = experiment: Antimicrobial activity against extended spectrum beta-lactamase-expressing Escherichia coli assessed as percent susceptible isolates by CLSI method in presence of beta-lactamase inhibitor Sulbactam; format: functional
Summary of the method: (§2)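 ESBL status was assigned when the ceftazidime or cefotaxime MIC fell at least eightfold (three doubling dilutions) with clavulanic acid, compared with the drug alone. Isolates were identified locally at each site. MICs came from uniform dehydrated broth microdilution panels under CLSI procedure, with susceptibility by CLSI criteria. Daily QC used E. coli ATCC 25922, K. pneumoniae ATCC 700603 (ESBL-positive) and P. aeruginosa ATCC 27853.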

Escherichia coli [16] = experiment: Antimicrobial activity against extended spectrum beta-lactamase-deficient Escherichia coli assessed as percent susceptible isolates by CLSI method in presence of beta-lactamase inhibitor Sulbactam; format: functional; summary of the method: as §2
Klebsiella oxytoca [17] = experiment: Antimicrobial activity against extended spectrum beta-lactamase-expressing Klebsiella oxytoca assessed as percent susceptible isolates by CLSI method in presence of beta-lactamase inhibitor Sulbactam; format: functional; summary of the method: as §2
Klebsiella oxytoca [18] = experiment: Antimicrobial activity against extended spectrum beta-lactamase-deficient Klebsiella oxytoca assessed as percent susceptible isolates by CLSI method in presence of beta-lactamase inhibitor Sulbactam; format: functional; summary of the method: as §2
Klebsiella pneumoniae [19] = experiment: Antimicrobial activity against extended spectrum beta-lactamase-expressing Klebsiella pneumoniae assessed as percent susceptible isolates by CLSI method in presence of beta-lactamase inhibitor Sulbactam; format: functional; summary of the method: as §2
Klebsiella pneumoniae [20] = experiment: Antimicrobial activity against extended spectrum beta-lactamase-deficient Klebsiella pneumoniae assessed as percent susceptible isolates by CLSI method in presence of beta-lactamase inhibitor Sulbactam; format: functional; summary of the method: as §2
Proteus mirabilis [21] = experiment: Antimicrobial activity against Proteus mirabilis assessed as percent susceptible isolates by CLSI method in presence of beta-lactamase inhibitor Sulbactam; format: functional; summary of the method: as §1
Pseudomonas aeruginosa [22] = experiment: Antimicrobial activity against Pseudomonas aeruginosa assessed as percent susceptible isolates by CLSI method in presence of beta-lactamase inhibitor Sulbactam; format: functional, organism-based; summary of the method: as §1
Enterobacter cloacae [23] = experiment: Antimicrobial activity against Enterobacter cloacae assessed as percent susceptible isolates by CLSI method in presence of beta-lactamase inhibitor tazobactem; format: functional; summary of the method: as §1
Citrobacter freundii [24] = experiment: Antimicrobial activity against Citrobacter freundii assessed as percent susceptible isolates by CLSI method in presence of beta-lactamase inhibitor tazobactem; format: functional; summary of the method: as §1
Klebsiella aerogenes [25] = experiment: Antimicrobial activity against Enterobacter aerogenes assessed as percent susceptible isolates by CLSI method in presence of beta-lactamase inhibitor tazobactem; format: functional; summary of the method: as §1
Escherichia coli [26] = experiment: Antimicrobial activity against extended spectrum beta-lactamase-expressing Escherichia coli assessed as percent susceptible isolates by CLSI method in presence of beta-lactamase inhibitor tazobactem; format: functional; summary of the method: as §2
Escherichia coli [27] = experiment: Antimicrobial activity against extended spectrum beta-lactamase-deficient Escherichia coli assessed as percent susceptible isolates by CLSI method in presence of beta-lactamase inhibitor tazobactem; format: functional; summary of the method: as §2
Klebsiella oxytoca [28] = experiment: Antimicrobial activity against extended spectrum beta-lactamase-expressing Klebsiella oxytoca assessed as percent susceptible isolates by CLSI method in presence of beta-lactamase inhibitor tazobactem; format: functional; summary of the method: as §2
Klebsiella oxytoca [29] = experiment: Antimicrobial activity against extended spectrum beta-lactamase-deficient Klebsiella oxytoca assessed as percent susceptible isolates by CLSI method in presence of beta-lactamase inhibitor tazobactem; format: functional; summary of the method: as §2
Klebsiella pneumoniae [30] = experiment: Antimicrobial activity against extended spectrum beta-lactamase-expressing Klebsiella pneumoniae assessed as percent susceptible isolates by CLSI method in presence of beta-lactamase inhibitor tazobactem; format: functional; summary of the method: as §2
Klebsiella pneumoniae [31] = experiment: Antimicrobial activity against extended spectrum beta-lactamase-deficient Klebsiella pneumoniae assessed as percent susceptible isolates by CLSI method in presence of beta-lactamase inhibitor tazobactem; format: functional; summary of the method: as §2
Proteus mirabilis [32] = experiment: Antimicrobial activity against Proteus mirabilis assessed as percent susceptible isolates by CLSI method in presence of beta-lactamase inhibitor tazobactem; format: functional; summary of the method: as §1
Pseudomonas aeruginosa [33] = experiment: Antimicrobial activity against Pseudomonas aeruginosa assessed as percent susceptible isolates by CLSI method in presence of beta-lactamase inhibitor tazobactem; format: functional; summary of the method: as §1

SMILES | Activity (Klebsiella aerogenes [1]) [%] | Activity (Citrobacter freundii [2]) [%] | Activity (Enterobacter cloacae [3]) [%] | Activity (Klebsiella pneumoniae [4]) [%] | Activity (Escherichia coli [5]) [%] | Activity (Escherichia coli [6]) [%] | Activity (Klebsiella oxytoca [7]) [%] | Activity (Klebsiella oxytoca [8]) [%] | Activity (Klebsiella pneumoniae [9]) [%] | Activity (Proteus mirabilis [10]) [%] | Activity (Pseudomonas aeruginosa [11]) | also measured
C[C@@H](O)[C@H]1C(=O)N2C(C(=O)O)=C(S[C@@H]3CN[C@H](C(=O)Nc4cccc(C(=O)O)c4)C3)[C@H](C)[C@H]12 | 97 | 98 | 94 | 86 | 96 | 100 | 100 | 100 | 99 | 100 | inactive | –
NCC[C@H](O)C(=O)N[C@@H]1C[C@H](N)[C@@H](O[C@H]2O[C@H](CN)[C@@H](O)[C@H](O)[C@H]2O)[C@H](O)[C@H]1O[C@H]1O[C@H](CO)[C@@H](O)[C@H](N)[C@H]1O [AMIKACIN] | 83 | 84 | 92 | 73 | 87 | 98 | 86 | 100 | 99 | 92 | 85% | –
CC1(C)S[C@@H]2[C@H](NC(=O)[C@H](N)c3ccccc3)C(=O)N2[C@H]1C(=O)O [AMPICILLIN] | – | – | – | – | – | – | – | – | – | – | – | Activity (Klebsiella aerogenes [12]): 31%; Activity (Citrobacter freundii [13]): 37%; Activity (Enterobacter cloacae [14]): 17%; Activity (Escherichia coli [15]): 5%; Activity (Escherichia coli [16]): 43%; Activity (Klebsiella oxytoca [17]): 5%; Activity (Klebsiella oxytoca [18]): 76%; Activity (Klebsiella pneumoniae [19]): 6%; Activity (Klebsiella pneumoniae [20]): 76%; Activity (Proteus mirabilis [21]): 72%; Activity (Pseudomonas aeruginosa [22]): inactive
CO/N=C(\C(=O)N[C@@H]1C(=O)N2C(C(=O)O)=C(COC(C)=O)CS[C@H]12)c1csc(N)n1 [CEFOTAXIME] | 48 | 43 | 49 | 9 | 5 | 97 | 14 | 97 | 97 | 77 | 14% | –
CO[C@@]1(NC(=O)Cc2cccs2)C(=O)N2C(C(=O)O)=C(COC(N)=O)CS[C@@H]21 [CEFOXITIN] | 22 | 16 | 7 | 61 | 66 | 89 | 64 | 97 | 87 | 95 | inactive | –
CC(C)(O/N=C(\C(=O)N[C@@H]1C(=O)N2C(C(=O)[O-])=C(C[n+]3ccccc3)CS[C@H]12)c1csc(N)n1)C(=O)O [CEFTAZIDIME] | 46 | 43 | 53 | 20 | 29 | 95 | 27 | 97 | 97 | 89 | 66% | –
CO/N=C(\C(=O)N[C@@H]1C(=O)N2C(C(=O)O)=C(CSc3nc(=O)c(O)nn3C)CS[C@H]12)c1csc(N)n1 [CEFTRIAXONE] | 55 | 45 | 48 | 10 | 4 | 96 | 9 | 97 | 97 | 77 | 19% | –
C[C@@H](O)[C@H]1C(=O)N2C(C(=O)O)=C(SCCNC=N)C[C@H]12 [IMIPENEM ANHYDROUS] | 97 | 100 | 98 | 97 | 98 | 100 | 100 | 100 | 100 | 100 | 71% | –
C[C@H]1COc2c(N3CCN(C)CC3)c(F)cc3c(=O)c(C(=O)O)cn1c23.C[C@H]1COc2c(N3CCN(C)CC3)c(F)cc3c(=O)c(C(=O)O)cn1c23.O [LEVOFLOXACIN] | 83 | 77 | 79 | 43 | 21 | 72 | 41 | 97 | 94 | 84 | 73% | –
CCN1CCN(C(=O)N[C@@H](C(=O)N[C@@H]2C(=O)N3[C@@H]2SC(C)(C)[C@@H]3C(=O)O)c2ccccc2)C(=O)C1=O [PIPERACILLIN] | – | – | – | – | – | – | – | – | – | – | – | Activity (Enterobacter cloacae [23]): 71%; Activity (Citrobacter freundii [24]): 71%; Activity (Klebsiella aerogenes [25]): 69%; Activity (Escherichia coli [26]): 83%; Activity (Escherichia coli [27]): 94%; Activity (Klebsiella oxytoca [28]): 68%; Activity (Klebsiella oxytoca [29]): 100%; Activity (Klebsiella pneumoniae [30]): 57%; Activity (Klebsiella pneumoniae [31]): 94%; Activity (Proteus mirabilis [32]): 97%; Activity (Pseudomonas aeruginosa [33]): 81%
